Compounds with a hit are over-represented: about 5.1% of the library has one in this group of screens.
APP 5'UTR act – APP 5'UTR luciferase reporter activation | SH-SY5Y APP 5'UTR luciferase reporter, luminescence; zero percent = DMSO vehicle wells | activation, % at 2 µM | hit rate 1% among 190,000 | AID 1276;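 active means activation above a set limit, based on mean plus 3 SD of controls, cut at about 140% in these data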
STAT1 blocker – reduces IFN-gamma driven STAT1 reporter signal | NIH 3T3 STAT1-luciferase reporter, luminescence | inhibition, % at 5.5 µM | hit rate 0.35% among 200,000 | AID 920;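 active means inhibition above a set limit, the mean inhibition across all tested compounds plus 3 SD, cut at about 34% in these data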
STAT3 inh-1 – reduces IL-6 driven STAT3 reporter signal | U3A cells, IL-6 STAT3-luciferase reporter, luminescence; host cell line lacks STAT1 | inhibition, % at 5.5 µM | hit rate 0.89% among 190,000 | AID 862;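 active means inhibition above the mean inhibition across all screened compounds plus 3 SD, cut at about 44% in these data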
STAT3 activator – STAT3 signaling activation | activation (% of control), % at 5.6 µM | AID 871 | hit rate 0.91% among 190,000 | U3A cells, IL-6 STAT3-luciferase reporter, luminescence; 100% = signal with IL-6 EC80 alone;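 active means activation above the screen-wide mean of compound activation plus 3 SD, cut at about 130% in these data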
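Material: human U3A cells carrying STAT3-luciferase construct. Measured by: reporter luminescence signal. Timing: compound 1 h, then IL-6 6 h at 37 °C.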
STAT1 activator – STAT1 signaling activation. activation (% of control), % at 5.5 µM. NIH 3T3 STAT1-luciferase reporter, IFN-gamma, luminescence; 100% = IFN-gamma alone, no compound. hit rate 2.6% among 200,000;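 active means activation above the screen-wide mean activation plus 3 SD, cut at about 130% in these data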
NF-kB neuron act – raises NF-kB expression in human neuronal cells. fold change at 12.5 µM. hit rate 1.6% among 190,000. NF-kB reporter expression; hits give high values. AID 1239; in the data active means fold change above about 3.3
STAT3 inh-2 – confirmation of STAT3 signaling inhibitors; AID 1265; hit rate 45% among 1,200; U3A cells, IL-6 STAT3 luciferase reporter, luminescence; cell line lacks STAT1; inhibition, % at 5.7 µM; shares compounds with STAT3 inh-1;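 active means inhibition above the hit cutoff computed for the primary STAT3 screen, cut at about 44% in these data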
NFkB inh 2 – NF-kappaB inhibition in STAT3 inhibitor counter-screen; shares compounds with STAT3 inh-1; HEK293T NF-kB luciferase reporter, TNF-alpha induced; inhibition, % at 5.7 µM; hit rate 36% among 1,200; AID 1308;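 active means inhibition above the mean of solvent-only control wells plus 3 SD, cutoff set per campaign, cut at about 13% in these data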
STAT1 inh 2 – counter-screen for STAT3 inhibitors: STAT1 inhibition; hit rate 27% among 1,200; inhibition, % at 5.7 µM; shares compounds with STAT3 inh-1; AID 1317; NIH 3T3 STAT1-luciferase reporter, IFN-gamma induced, luminescence;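 active means inhibition above the mean plus 3 SD of solvent-only control wells, limit set per screening run, cut at about 16% in these data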
Numbers stand for hits.

O=C(Nc1nc2c(s1)CCCC2)c1cccs1 was read as APP 5'UTR act 198, STAT1 blocker inactive, STAT3 inh-1 58, STAT3 activator inactive, STAT1 activator 146, NF-kB neuron act 5.7, STAT3 inh-2 inactive, NFkB inh 2 inactive and STAT1 inh 2 inactive.
Screening O=C(Cn1cccn1)c1ccccc1 returned APP 5'UTR act inactive, STAT1 blocker inactive, STAT3 inh-1 inactive, STAT3 activator inactive, STAT1 activator inactive and NF-kB neuron act inactive.
CC(=O)N1CCN(c2ccc(NC(=O)COc3ccc(Cl)cc3Cl)cc2)CC1 was read as APP 5'UTR act inactive, STAT1 blocker inactive, STAT3 inh-1 60, STAT3 activator inactive, STAT1 activator inactive, NF-kB neuron act inactive, STAT3 inh-2 inactive, NFkB inh 2 inactive and STAT1 inh 2 inactive.
Screening CCOC(=O)CC(=O)N/N=C/c1c(N)n(C)c(=O)n(C)c1=O returned APP 5'UTR act inactive, STAT1 blocker inactive, STAT3 inh-1 inactive, STAT3 activator inactive, STAT1 activator inactive and NF-kB neuron act inactive.
For Nc1nc(SCC(=O)NC2CCCc3ccccc32)n[nH]1 (stereo not given) the results were APP 5'UTR act inactive, STAT1 blocker inactive, STAT3 inh-1 inactive, STAT3 activator inactive, STAT1 activator inactive and NF-kB neuron act inactive.
Screening CC1(C)CC(=O)c2sc(NC(=O)c3cccs3)nc2C1 returned APP 5'UTR act inactive, STAT1 blocker inactive, STAT3 inh-1 44, STAT3 activator inactive, STAT1 activator inactive, NF-kB neuron act 3.4, STAT3 inh-2 inactive, NFkB inh 2 inactive and STAT1 inh 2 inactive.
Cn1c(CNc2nc3ccccc3n2CCN2CCCCC2)nc2ccccc21 was read as APP 5'UTR act inactive, STAT1 blocker inactive, STAT3 inh-1 inactive, STAT3 activator inactive, STAT1 activator inactive and NF-kB neuron act inactive.
Screening COC(=O)c1nn(-c2ccc(-c3ccccc3)cc2)cc1O returned APP 5'UTR act 156, STAT1 blocker inactive, STAT3 inh-1 74, STAT3 activator inactive, STAT1 activator inactive, NF-kB neuron act 4.6, STAT3 inh-2 inactive, NFkB inh 2 inactive and STAT1 inh 2 inactive.
For O=C(NNc1nc2cc3c(cc2s1)OCCO3)c1ccc(F)cc1 the results were APP 5'UTR act inactive, STAT1 blocker inactive, STAT3 inh-1 inactive, STAT3 activator inactive, STAT1 activator inactive and NF-kB neuron act inactive.
For CCN=c1scc(-c2ccco2)n1/N=C/c1ccc(O)cc1 the results were APP 5'UTR act inactive, STAT1 blocker inactive, STAT3 inh-1 inactive, STAT3 activator inactive, STAT1 activator inactive and NF-kB neuron act inactive.
O=C(Nc1ccc(F)c(F)c1)c1ccc(F)c(S(=O)(=O)N2CCOCC2)c1 was read as APP 5'UTR act inactive, STAT1 blocker inactive, STAT3 inh-1 46, STAT3 activator inactive, STAT1 activator inactive, NF-kB neuron act inactive, STAT3 inh-2 inactive, NFkB inh 2 inactive and STAT1 inh 2 inactive.
`CC1Cc2cc(-c3csc(NC(=O)Cc4ccccc4)n3)ccc2N1S(C)(=O)=O` (stereo not given) gave APP 5'UTR act inactive, STAT1 blocker inactive, STAT3 inh-1 66, STAT3 activator inactive, STAT1 activator inactive, NF-kB neuron act inactive, STAT3 inh-2 53, NFkB inh 2 13 and STAT1 inh 2 inactive.
Cc1ccc(-c2cc3c(N=O)c4ccccc4c-3n[nH]2)cc1 was read as APP 5'UTR act inactive, STAT1 blocker inactive, STAT3 inh-1 117, STAT3 activator inactive, STAT1 activator inactive, NF-kB neuron act inactive, STAT3 inh-2 98, NFkB inh 2 80 and STAT1 inh 2 inactive.
COC(=O)c1ccc(NC(=O)C(OC)c2ccccc2)cc1 (stereo not given) was read as APP 5'UTR act inactive, STAT1 blocker inactive, STAT3 inh-1 inactive, STAT3 activator inactive, STAT1 activator inactive and NF-kB neuron act inactive.
For CCOC(=O)C1C(C#N)=C(N)OC(C)=C1c1ccncc1 (stereo not given) the results were APP 5'UTR act inactive, STAT1 blocker inactive, STAT3 inh-1 inactive, STAT3 activator inactive, STAT1 activator inactive and NF-kB neuron act inactive.
For CCN(CC)S(=O)(=O)c1ccc(NC(=O)c2ccc(N(C)S(C)(=O)=O)cc2)cc1 the results were APP 5'UTR act inactive, STAT1 blocker inactive, STAT3 inh-1 80, STAT3 activator inactive, STAT1 activator inactive, NF-kB neuron act inactive, STAT3 inh-2 72, NFkB inh 2 29 and STAT1 inh 2 inactive.
`CCn1c(COc2cccc(C)c2)nc2ccccc21` gave APP 5'UTR act inactive, STAT1 blocker inactive, STAT3 inh-1 inactive, STAT3 activator inactive, STAT1 activator inactive and NF-kB neuron act inactive.
FC(F)(F)c1cnc(-c2cnc(-c3ccccn3)nc2)c(Cl)c1 was read as APP 5'UTR act inactive, STAT1 blocker inactive, STAT3 inh-1 48, STAT3 activator inactive, STAT1 activator inactive, NF-kB neuron act inactive, STAT3 inh-2 inactive, NFkB inh 2 inactive and STAT1 inh 2 inactive.
For COC(=O)CNC(=O)C(Cc1ccccc1)NS(=O)(=O)c1ccc2c(c1)c(=O)n(C)c(=O)n2C (stereo not given) the results were APP 5'UTR act inactive, STAT1 blocker inactive, STAT3 inh-1 inactive, STAT3 activator inactive, STAT1 activator inactive and NF-kB neuron act inactive.
COc1ccc(-c2nsc3c(N4CCCC4)ncnc23)cc1 was read as APP 5'UTR act 156, STAT1 blocker inactive, STAT3 inh-1 53, STAT3 activator inactive, STAT1 activator inactive, NF-kB neuron act inactive, STAT3 inh-2 inactive, NFkB inh 2 inactive and STAT1 inh 2 inactive.
Cc1cccc(-c2cc3c(N=O)c4ccccc4c-3n[nH]2)c1 was read as APP 5'UTR act 142, STAT1 blocker inactive, STAT3 inh-1 50, STAT3 activator inactive, STAT1 activator inactive, NF-kB neuron act 3.8, STAT3 inh-2 inactive, NFkB inh 2 inactive and STAT1 inh 2 inactive.
`Cc1ccc(C(=O)/C=C/Nc2ccccc2C(N)=O)cc1` gave APP 5'UTR act 174, STAT1 blocker inactive, STAT3 inh-1 76, STAT3 activator inactive, STAT1 activator inactive, NF-kB neuron act 6.7, STAT3 inh-2 inactive, NFkB inh 2 inactive and STAT1 inh 2 inactive.
O=C(/C=C/c1ccc2c(c1)OCO2)c1ccc(F)cc1 was read as APP 5'UTR act inactive, STAT1 blocker inactive, STAT3 inh-1 inactive, STAT3 activator inactive, STAT1 activator inactive and NF-kB neuron act inactive.
Screening O=C(Nc1cccc(Cl)c1)OCc1cn(-c2ccc(Cl)cc2)nn1 returned APP 5'UTR act inactive, STAT1 blocker inactive, STAT3 inh-1 inactive, STAT3 activator inactive, STAT1 activator inactive and NF-kB neuron act inactive.
`CSc1nc(=O)n2cc(C)ccc2n1` gave APP 5'UTR act inactive, STAT1 blocker inactive, STAT3 inh-1 inactive, STAT3 activator inactive, STAT1 activator inactive and NF-kB neuron act inactive.
